High-throughput results: PubChem BioAssay, several laboratories
Yeast superoxide = reduction of superoxide in aged yeast, primary screen, HTS; S. cerevisiae aged cells, superoxide DHE fluorescence; active compounds read low; superoxide response (% of plate mean), % at 10 µM; 330,000 tested, 0.18% active;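 active = superoxide response under a set limit, about three screen SD below normal, cut at about 65% in these data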;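 note: yeast aged for seven days with compound at 30 °C before DHE staining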
S1P3 antagonist = S1P3 receptor antagonists, primary screen, cell-based. Sphingosine 1-phosphate receptor 3 (Homo sapiens), Q99500. CHO S1P3 NFAT-BLA reporter, FRET fluorescence, antagonist mode. inhibition, % at 4.98 µM. 170,000 tested, 0.27% active. AID 485, 2006;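 active = inhibition above the plate cutoff, the mean inhibition of test wells on that plate plus 3 SD, cut at about 28% in these data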;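 note: cells challenged with S1P at its EC80 of 0.8 µM; blue over green emission ratio from cleaved BLA substrate after 4 h stimulation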
Target sequence (Q99500 whole entry, looked up): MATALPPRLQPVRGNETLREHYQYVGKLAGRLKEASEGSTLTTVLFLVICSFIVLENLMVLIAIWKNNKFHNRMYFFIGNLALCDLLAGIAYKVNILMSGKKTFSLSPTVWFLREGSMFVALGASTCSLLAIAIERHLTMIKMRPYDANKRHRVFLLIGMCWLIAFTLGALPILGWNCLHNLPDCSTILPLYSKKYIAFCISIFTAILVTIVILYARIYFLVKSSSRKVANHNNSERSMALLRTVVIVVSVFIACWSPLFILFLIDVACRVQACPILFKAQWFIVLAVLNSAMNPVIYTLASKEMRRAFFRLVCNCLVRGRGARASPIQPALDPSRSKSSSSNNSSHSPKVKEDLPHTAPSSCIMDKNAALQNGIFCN
T cell modulator = modulators of CD8 T cell-vesicle binding, primary screen, mouse 2C CD8+ T cells, flow cytometry. 2C CD8+ T cell-vesicle binding; active compounds read low. response (vesicle binding), % at 7 µM. 330,000 tested, 0.068% active. AID 2052, 2009;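 active = response, share of CD8 T cells binding vesicles, and their 90th percentile fluorescence all below set limits, cut at about 80% in these data, passing the limit was not always enough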;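 note: values below 100% mean blocked vesicle binding to the CD8+ T cells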
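incubation = binding step 1.5 h, 37 °C, antibody labelling 20 min, ice | test system = 2C mouse CD8+ T cells | read-out basis = percent CD8+ FL2 mean versus row control | controls = Peptide-free naked vesicles (low) and QL9 vesicles with 0.7% DMSO vehicle (high) | detection = flow cytometry of vesicle-bound cells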
Superoxide pick = superoxide lowering in aged yeast cells, confirmation, cherry picked compounds. shares compounds with Yeast superoxide. S. cerevisiae aging, superoxide DHE fluorescence; active compounds read low. superoxide response (% of plate), % at 10 µM. 850 tested, 1% active;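 active = superoxide signal below 65% of the plate average of sample wells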;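 note: cells aged with compound for 7 days at 30 degrees C before staining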
DHE fluor count = DHE quenching or ROS scavenging interference in aged yeast, artefact control for yeast caloric restriction mimetic project, S. cerevisiae BY4741, flow cytometry; 850 tested, under 10 active; shares compounds with Yeast superoxide; fluorescence response, % at 10 µM; DHE fluorescence; active compounds read low;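 active = fluorescence response below 15%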;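 note: lower means stronger quenching of DHE signal or ROS scavenging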
Of the large screens only hits and unclear results are named; the others gave an inactive call (follow-up assays come after a bar, where shown). Shown are actives, neighbours in structure and some others; about 0.41% of the full set was active somewhere.

O=C(CN1CCN(c2ccccn2)CC1)Nc1cccc(Br)c1	none (no result: S1P3 antagonist) | Superoxide pick inactive | DHE fluor count inactive
O=S(=O)(NCCNS(=O)(=O)c1ccc(F)cc1)c1ccc(F)cc1	none (no result: S1P3 antagonist, T cell modulator)
CCCCOc1ccc(C(=O)NCC(=O)NC(C)CCc2ccccc2)cc1 (stereo not given)	none (no result: S1P3 antagonist)
CN(CCNC(=O)c1ccc(CS(=O)(=O)c2c(Cl)cccc2Cl)o1)CCc1ccccc1	none (no result: S1P3 antagonist)
CCOc1cc(/C=C2\NC(=O)NC2=O)ccc1OC(C)C(=O)O (stereo not given)	none (no result: S1P3 antagonist)
CC(CNC(=O)CCS(=O)(=O)c1cc2c(cc1Cl)NC(=O)CO2)c1ccccc1 (stereo not given)	none (no result: S1P3 antagonist)
CN(Cc1ccccc1F)C(=O)c1ccc2c(=O)n3c(nc2c1)CCC3	none (no result: S1P3 antagonist)
CCSc1nnc(-c2ccc(S(=O)(=O)N3CCCC3)cc2)n1C	none
CCC1(CC)NC(=O)N(CC(=O)OCc2nc3cc(C(=O)OC)ccc3c(=O)[nH]2)C1=O	none (no result: S1P3 antagonist)
COc1cccc(/C=N/NC(=O)CCn2c3ccccc3c3ccccc32)c1	none
COc1ccc(-c2noc(CCC(=O)NCC3CCCO3)n2)cc1OC (stereo not given)	none (no result: S1P3 antagonist)
O=C(NCCOc1ccccc1)C1=CC=CN2CCS(=O)(=O)N=C12	none (no result: S1P3 antagonist)
O=C(CN1CCOCC1)Nc1nc(-c2ccccc2Cl)cs1	none (no result: S1P3 antagonist)
CN(C)C(=O)c1cc(C(=O)c2ccccc2Br)c[nH]1	none (no result: S1P3 antagonist)
COC(=O)CN(c1ccc(C)cc1)S(=O)(=O)c1ccc(F)cc1	Yeast superoxide 50 | Superoxide pick inactive | DHE fluor count inactive
Cc1c(C(=O)Nc2ccc(S(=O)(=O)N(C)C3CCN(C)CC3)cc2)oc2c(Cl)cccc12	none (no result: S1P3 antagonist)
Nc1nc(N)nc(-c2ccc(Cl)cc2)n1	none (no result: S1P3 antagonist)
CCSc1nnc(C)c(=O)n1COC(=O)c1ccc(S(=O)(=O)N2CCCC2)cc1	Yeast superoxide 51 | Superoxide pick inactive | DHE fluor count inactive
O=C(c1cc(-c2cccnc2)nc2ccccc12)N1CCN(S(=O)(=O)c2cccs2)CC1	none (no result: S1P3 antagonist)
O=C(c1ncn(Cc2ccccc2)c1C(=O)N1CCc2ccccc2C1)N1CCc2ccccc2C1	none (no result: S1P3 antagonist)
CC1CCN(CCC(=O)Nc2ccc3c(c2)OCCO3)CC1	Yeast superoxide 63 | Superoxide pick inactive | DHE fluor count inactive
O=C(CN1CCN(c2ccccn2)CC1)Nc1cccc(F)c1	none (no result: S1P3 antagonist) | Superoxide pick inactive | DHE fluor count inactive
O=C(O)c1cc(-c2ccc(Cl)cc2)n(-c2ccc(F)cc2)n1	none (no result: S1P3 antagonist)
COc1ccc(S(=O)(=O)NC(N)=NCCc2ccc(OC)c(OC)c2)cc1C	Yeast superoxide 64 | Superoxide pick inactive | DHE fluor count inactive
CCCN(CC(=O)Nc1ccccc1C)C(=O)Cc1c(C)nc2ccccc2c1C	none (no result: S1P3 antagonist)
CC(C)=NNC(=O)C1=NNC(=O)C1	none
Cc1ccc(S(=O)(=O)Oc2ccccc2/C=N/NC(N)=S)cc1	none (no result: S1P3 antagonist)
O=C(CSC1CN(C(c2ccccc2)c2ccccc2)C1)N/N=C/c1ccccc1	none
CCc1c(C)nc2c(-c3ccccc3)c(-c3ccccc3)[nH]n2c1=O	none (no result: S1P3 antagonist) | Superoxide pick inactive | DHE fluor count inactive
Cc1c(NC(=O)Nc2ccc(Cl)cc2)c(=O)n(-c2ccccc2)n1C	none
CN(Cc1ccccc1)C(=O)CCC1CCN(S(C)(=O)=O)CC1	Yeast superoxide 65 (no result: S1P3 antagonist) | Superoxide pick inactive | DHE fluor count inactive
CCS(=O)(=O)N1Cc2ccccc2CC1C(=O)N(C)CC(=O)Nc1cccc(F)c1 (stereo not given)	none (no result: S1P3 antagonist)
COc1ccc(C(=O)N(Cc2ccccc2)c2cccc(C)c2)c(OC)c1OC	none (no result: S1P3 antagonist)
COc1ccc(C(=O)N[C@H](C(=O)NCCc2ccc3c(c2)OCCO3)C(C)C)cc1	none (no result: S1P3 antagonist)
COc1cc(C=O)ccc1OCC(=O)Nc1ccc2c(c1)OCO2	none (no result: S1P3 antagonist)
Cc1ccccc1-c1cc2nc(-c3ccc([N+](=O)[O-])cc3)cc(=O)n2[nH]1	none
COc1ccc(-c2noc(CN(C)Cc3ccccc3)n2)c(OC)c1OC	none (no result: S1P3 antagonist)
COc1ccc(CC(=O)N(Cc2ccccc2)c2cccc(C)c2)cc1OC	Yeast superoxide 64 (no result: S1P3 antagonist) | Superoxide pick inactive | DHE fluor count inactive
CCc1c(C)nc2c(-c3ccccc3OC)c(C)[nH]n2c1=O	none (no result: S1P3 antagonist)
